# Experimental data published in ChEMBL document CHEMBL1944538, “Synthetic peptides derived from the sequence of a lasso peptide microcin J25 show antibacterial activity” (Bioorg Med Chem, 2012).
# Active and inactive are the calls of the source. No cut-off for these calls is given here. Positions of bridges follow the written chain, without caps; N, C: chain ends. Residues, ends and D or L forms follow the SMILES beside them.
# Columns and labels:
# Enterococcus faecalis = assay: Antibacterial activity against Enterococcus faecalis ATCC 19433; type: functional, organism-based
# Staphylococcus aureus = assay: Antibacterial activity against Staphylococcus aureus ATCC 6538; type: functional, organism-based
# Escherichia coli [1] = assay: Antibacterial activity against Escherichia coli MC4100 up to 250 uM after 24 hrs by liquid growth inhibition assay; type: functional, organism-based
# Outline: (§1)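 Liquid broth microdilution in LB. Peptide stocks were made in 20% methanol/water (1 or 2.5 mM), then serially doubled in water to final 0.01–100 or 0.5–250 µM. Inoculum was diluted to OD620 0.02–0.05. Plates ran 24 h at 37 °C and were read at OD620. MIC was the lowest concentration giving 100% growth inhibition (0.05 AU). Triplicate wells, three repeat experiments.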
# Escherichia coli [2] = assay: Antibacterial activity against Escherichia coli DH5alpha up to 250 uM after 24 hrs by liquid growth inhibition assay; type: functional, organism-based; conditions: DH5[alpha]; outline: as §1
# [3] = test system: Salmonella enterica subsp. enterica serovar Choleraesuis; assay: Antibacterial activity against Salmonella choleraesuis ATCC 10708 up to 250 uM after 24 hrs by liquid growth inhibition assay; type: functional
# Salmonella paratyphi = assay: Antibacterial activity against Salmonella paratyphi up to 250 uM after 24 hrs by liquid growth inhibition assay; type: functional, organism-based; conditions: Salmonella enterica subsp. enterica serovar Paratyphi A
# [4] = test system: Salmonella enterica subsp. enterica serovar Montevideo; assay: Antibacterial activity against Salmonella montevideo 20 up to 250 uM after 24 hrs by liquid growth inhibition assay; type: functional; outline: as §1
# [5] = test system: Salmonella enterica subsp. enterica serovar Heidelberg; assay: Antibacterial activity against Salmonella heidelberg ATCC 8326 up to 250 uM after 24 hrs by liquid growth inhibition assay; type: functional; outline: as §1
# Salmonella typhimurium [6] = assay: Antibacterial activity against Salmonella Typhimurium ATCC 13311 up to 250 uM after 24 hrs by liquid growth inhibition assay; type: functional, organism-based; conditions: Salmonella enterica subsp. enterica serovar Typhimurium; outline: as §1
# Salmonella typhimurium [7] = assay: Antibacterial activity against Salmonella Typhimurium AFLB 25 up to 250 uM after 24 hrs by liquid growth inhibition assay; type: functional, organism-based; conditions: Salmonella enterica subsp. enterica serovar Typhimurium; outline: as §1
# Salmonella enteritidis [8] = assay: Antibacterial activity against Salmonella enteritidis AFLB 81 up to 250 uM after 24 hrs by liquid growth inhibition assay; type: functional, organism-based; conditions: Salmonella enterica subsp. enterica serovar Enteritidis; outline: as §1
# Salmonella enteritidis [9] = assay: Antibacterial activity against Salmonella enteritidis AFLB 41 up to 250 uM after 24 hrs by liquid growth inhibition assay; type: functional, organism-based; conditions: Salmonella enterica subsp. enterica serovar Enteritidis; outline: as §1
# Salmonella enteritidis [10] = assay: Antibacterial activity against Salmonella enteritidis AFLB 11 up to 250 uM after 24 hrs by liquid growth inhibition assay; type: functional, organism-based; conditions: Salmonella enterica subsp. enterica serovar Enteritidis; outline: as §1
# Salmonella enteritidis [11] = assay: Antibacterial activity against Salmonella enteritidis ATCC 13076 up to 250 uM after 24 hrs by liquid growth inhibition assay; type: functional, organism-based; conditions: Salmonella enterica subsp. enterica serovar Enteritidis; outline: as §1
# Salmonella enteritidis [12] = assay: Antibacterial activity against Salmonella enteritidis PT8 up to 250 uM after 24 hrs by liquid growth inhibition assay; type: functional, organism-based; conditions: Salmonella enterica subsp. enterica serovar Enteritidis; outline: as §1
# [13] = test system: Salmonella enterica subsp. enterica serovar Newport; assay: Antibacterial activity against Salmonella newport clinical isolate up to 250 uM after 24 hrs by liquid growth inhibition assay; type: functional; outline: as §1
# [14] = Cytotoxicity against human MDA-MB-435 cells assessed as cell viability at 0.3 to 100 uM after 24 hrs by MTT assay; type: cell-based; conditions: read-out: Activity
# Outline: (§2)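 MTT assay. MDA-MB-435 cells were kept in RPMI 1640 and MCF7 cells in DMEM, both with 10% FBS, penicillin and streptomycin, at 37 °C and 5% CO2. Cells were seeded at 1×10^4/well and grown 24 h. Samples came from 1 mM stocks in 10% DMSO/water, twofold diluted to 0.3125–100 µM, and applied for 24 h. MTT (5 mg/mL) was added for 3.5 h, then DMSO solubilization and A570. Viability is relative to untreated cells; triplicate, mean.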
# [15] = Cytotoxicity against human MCF7 cells assessed as cell viability at 0.3 to 100 uM after 24 hrs by MTT assay; type: cell-based; conditions: read-out: Activity; outline: as §2
# [16] = Stability of the compound at 200 uM after overnight incubation by spot on lawn method in the presence of chymotrypsin; type: ADME
# [17] = Stability of the compound at 150 uM after 30 mins by RP-HPLC analysis in the presence of pepsin; type: ADME; conditions: 0.5 h
# Outline: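 Peptide (150 µM) was incubated at 37 °C with pepsin (4% w/w) in 0.1 N HCl. Aliquots taken at 0 and 30 min were quenched into 0.1 N NaOH/70% methanol and centrifuged. Supernatant was analysed by C18 RP-HPLC (15–50% isopropanol/water, 0.05% TFA, 35 min, UV 220 nm). Fragments were identified by MALDI-TOF.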
# [18] = Bactericidal activity against Salmonella newport clinical isolate after 24 hrs; type: functional, Salmonella enterica subsp. enterica serovar Newport; conditions: Salmonella enterica
# Outline: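 For MBC, 10 µL from each clear well of the 24 h, 37 °C LB broth-dilution plate was spread on LB agar and incubated 24 h at 37 °C. MBC was the lowest concentration giving no growth on agar.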
# [19] = Antibacterial activity against Salmonella newport clinical isolate after 24 hrs by liquid growth inhibition assay; type: functional, Salmonella enterica subsp. enterica serovar Newport; conditions: Salmonella enterica; outline: as §1
# [20] = test system: Salmonella enterica subsp. enterica serovar Newport; assay: Inhibition of oxygen consumption in Salmonella newport clinical isolate at 30 uM after 35 mins by Gilson Clarke oxygraph analysis; type: functional
# Outline: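 Cells were held 35 min at 37 °C with peptide at the stated concentration. Respiration rate over the next 5 min was measured polarographically with a Clark electrode oxygraph at 37 °C. Results are percent of a peptide-free control; three independent experiments, mean ± SD.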
# [21] = Thermostability in boiling water after 3 hrs; type: physicochemical; conditions: buffer
Structure (SMILES),Activity (Enterococcus faecalis),Activity (Staphylococcus aureus),Activity (Escherichia coli [1]),Activity (Escherichia coli [2]),Activity [3],Activity (Salmonella paratyphi),Activity [4],Activity [5],Activity (Salmonella typhimurium [6]),Activity (Salmonella typhimurium [7]),Activity (Salmonella enteritidis [8]),Activity (Salmonella enteritidis [9]),Activity (Salmonella enteritidis [10]),Activity (Salmonella enteritidis [11]),Activity (Salmonella enteritidis [12]),Activity [13],"viability at 24 h, up to 100 µM [14] [%]","viability at 24 h, up to 100 µM [15] [%]",also measured
CC[C@H](C)[C@H](NC(=O)[C@@H]1CCCN1C(=O)CNC(=O)CNC(=O)[C@H](CCCNC(=N)N)NC(=O)CNC(=O)[C@@H](NC(=O)[C@H](Cc1ccccc1)NC(=O)[C@H](Cc1ccc(O)cc1)NC(=O)[C@@H]1CSSC[C@H](N)C(=O)NCC(=O)N[C@@H](C)C(=O)N[C@@H](Cc2ccccc2)C(=O)N[C@@H](Cc2cnc[nH]2)C(=O)N[C@@H](C(C)C)C(=O)N2CCC[C@H]2C(=O)N1)C(C)C)C(=O)N[C@@H](CO)C(=O)N[C@@H](Cc1ccccc1)C(=O)O (H-CGAFHVPCYFVGRGGPISF-OH; disulfide 1-8),inactive,inactive,inactive,inactive,inactive,inactive,inactive,inactive,inactive,inactive,inactive,inactive,inactive,inactive,inactive,inactive,> 90,> 90,
CC[C@H](C)[C@H](NC(=O)[C@@H]1CCCN1C(=O)[C@@H](NC(=O)CNC(=O)[C@H](CCCNC(=N)N)NC(=O)CNC(=O)[C@@H](NC(=O)[C@H](Cc1ccccc1)NC(=O)[C@H](Cc1ccc(O)cc1)NC(=O)[C@@H]1CSSC[C@H](N)C(=O)NCC(=O)N[C@@H](C)C(=O)NCC(=O)N[C@@H](Cc2ccccc2)C(=O)N[C@@H](Cc2cnc[nH]2)C(=O)N[C@@H](C(C)C)C(=O)N2CCC[C@H]2C(=O)N1)C(C)C)[C@@H](C)O)C(=O)N[C@@H](CO)C(=O)N[C@@H](Cc1ccccc1)C(=O)N[C@@H](Cc1ccc(O)cc1)C(=O)NCC(=O)O (H-CGAGFHVPCYFVGRGTPISFYG-OH; disulfide 1-9),inactive,inactive,inactive,inactive,inactive,inactive,inactive,inactive,inactive,inactive,inactive,inactive,inactive,inactive,inactive,,> 90,> 90,Stability [16]: Unstable; Stability [17]: Unstable; MBC [18]: 62.5 µM; MIC [19]: 30 µM; inhibition [20]: inactive; Stability [21]: Unstable
CC[C@H](C)[C@H](NC(=O)CNC(=O)[C@@H](NC(=O)[C@H](Cc1ccccc1)NC(=O)[C@H](Cc1ccc(O)cc1)NC(=O)[C@@H]1CSSC[C@H](N)C(=O)NCC(=O)N[C@@H](C)C(=O)NCC(=O)N[C@@H](CCCCN)C(=O)N[C@@H](C(C)C)C(=O)N2CCC[C@H]2C(=O)N1)C(C)C)C(=O)NCC(=O)N[C@H](C(=O)N1CCC[C@H]1C(=O)N[C@H](C(=O)N[C@@H](CO)C(=O)N[C@@H](Cc1ccccc1)C(=O)N[C@@H](CCC(=O)O)C(=O)NCC(=O)O)[C@@H](C)CC)[C@@H](C)O (H-CGAGKVPCYFVGIGTPISFEG-OH; disulfide 1-8),inactive,inactive,inactive,inactive,inactive,inactive,inactive,inactive,inactive,inactive,inactive,inactive,inactive,inactive,inactive,inactive,75,75,
CC[C@H](C)[C@H](NC(=O)CNC(=O)[C@@H](NC(=O)[C@H](Cc1ccccc1)NC(=O)[C@H](Cc1ccc(O)cc1)NC(=O)[C@@H]1CSSC[C@H](N)C(=O)NCC(=O)N[C@@H](C)C(=O)N[C@@H](CCCCN)C(=O)N[C@@H](Cc2cnc[nH]2)C(=O)N[C@@H](C(C)C)C(=O)N2CCC[C@H]2C(=O)N1)C(C)C)C(=O)NCC(=O)N[C@H](C(=O)N1CCC[C@H]1C(=O)N[C@H](C(=O)N[C@@H](CO)C(=O)N[C@@H](Cc1ccccc1)C(=O)N[C@@H](CCC(=O)O)C(=O)O)[C@@H](C)CC)[C@@H](C)O (H-CGAKHVPCYFVGIGTPISFE-OH; disulfide 1-8),inactive,inactive,inactive,inactive,inactive,inactive,inactive,inactive,inactive,inactive,inactive,inactive,inactive,inactive,inactive,inactive,,75,
CC[C@H](C)[C@@H]1NC(=O)[C@@H]2CCCN2C(=O)CNC(=O)CNC(=O)[C@H](CCCNC(=N)N)NC(=O)CNC(=O)[C@H](C(C)C)NC(=O)[C@H](Cc2ccccc2)NC(=O)[C@H](Cc2ccc(O)cc2)NC(=O)[C@@H]2CSSC[C@H](NC(=O)[C@H](CCC(=O)O)NC1=O)C(=O)NCC(=O)N[C@@H](C)C(=O)NCC(=O)N[C@@H](Cc1cnc[nH]1)C(=O)N[C@@H](C(C)C)C(=O)N1CCC[C@H]1C(=O)N2 (cyclo(AGHVPCYFVGRGGPIECG); disulfide 6-17),inactive,inactive,inactive,inactive,inactive,inactive,inactive,inactive,inactive,inactive,inactive,inactive,inactive,inactive,inactive,inactive,> 90,> 90,
